OX1R antag-1 = OX1R (HCRTR1) antagonists, primary screen, fluorescence, CHO/OX1R cells, Fluo-8 calcium, orexin A; inhibition, % at 5 µM; 330,000 tested, 0.43% active; Fluo-8 calcium fluorescence; Orexin/Hypocretin receptor type 1 (Homo sapiens), O43613; AID 434989, 2010;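 active means inhibition above its plate's threshold, mean inhibition of all tested compounds on the plate plus 3 SD, cut at about 37% in these data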
GalR3 antagonist = GalR3 antagonists in HEK293 cells, primary screen, cell-based, fluorescence readout. Galanin receptor type 3 (Homo sapiens), O60755. HEK293 GalR3-CNG cAMP membrane potential fluorescence; galR3 body fused to GalR1 C-terminus. inhibition, % at 3 µM. 360,000 tested, 0.44% active. AID 651719, 2012;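 active means inhibition above the screen-wide average plus 3 SD, cut at about 13% in these data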;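 further: forskolin and galanin both at EC90 stimulate the cells; cAMP rise reported by CNG channel membrane potential dye signal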
Target sequence (O60755 1-299 limits assumed): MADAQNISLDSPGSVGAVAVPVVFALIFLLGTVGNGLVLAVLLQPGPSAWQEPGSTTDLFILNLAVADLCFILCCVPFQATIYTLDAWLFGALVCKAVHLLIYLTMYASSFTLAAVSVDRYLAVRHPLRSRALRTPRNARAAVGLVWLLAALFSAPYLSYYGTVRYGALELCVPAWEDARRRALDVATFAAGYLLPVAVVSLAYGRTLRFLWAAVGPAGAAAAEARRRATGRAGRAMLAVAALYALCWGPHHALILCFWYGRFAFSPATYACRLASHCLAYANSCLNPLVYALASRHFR
OX1R antag-2 = antagonists of human orexin 1 receptor (OX1R); OX1R-expressing cells, FRET antagonist read-out; inhibition, % at 6.6 µM; 330,000 tested, 1.8% active; AID 485270, 2010; in the data active means inhibition mostly above about 38%, no sharp cut-off; inactive means mostly below about 40%
TAAR1 ag = human TAAR1 agonists, primary screen, Fluo-8 calcium fluorescence, CHO RD-HGA16 cells; Trace amine-associated receptor 1 (Homo sapiens), Q96RJ0; vehicle wells 0%, saturating PEA agonist 100%; activation, % at 3 µM; 360,000 tested, 0.99% active;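 active means activation above the mean activation of all test compounds in the run plus 3 SD, cut at about 38% in these data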
Target sequence (Q96RJ0 whole entry, looked up): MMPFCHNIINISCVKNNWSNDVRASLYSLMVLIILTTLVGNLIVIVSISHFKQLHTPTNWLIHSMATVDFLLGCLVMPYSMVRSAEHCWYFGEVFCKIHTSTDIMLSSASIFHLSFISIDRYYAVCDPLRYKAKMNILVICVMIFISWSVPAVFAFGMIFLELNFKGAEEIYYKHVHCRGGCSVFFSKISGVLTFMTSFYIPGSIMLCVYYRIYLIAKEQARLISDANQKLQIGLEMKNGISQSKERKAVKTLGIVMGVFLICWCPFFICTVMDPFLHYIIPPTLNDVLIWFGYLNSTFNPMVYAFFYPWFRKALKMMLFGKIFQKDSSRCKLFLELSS
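Test system: RD-HGA16 (CHO) cells co-expressing Gα16 and hTAAR1 / Benchmarks: DMSO vehicle as 0%, PEA at EC100 as 100% / Repeats: no replicates (n 1) / Measure: % activation from peak over basal fluorescence ratio, DMSO-to-PEA scaled / Timing: 17-24 h plating, Fluo-8 75 min 37 °C, 30 min RT / Technique: kinetic Fluo-8 calcium fluorescence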
TAAR1 antagonist = human TAAR1 antagonists, primary screen, Fluo-8 calcium fluorescence, CHO RD-HGA16 cells | Trace amine-associated receptor 1 (Homo sapiens), Q96RJ0 | antagonist | inhibition, % at 3 µM | 360,000 tested, 1.5% active | AID 624466, 2012;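 active means inhibition above a per-plate cutoff, the mean inhibition of test compounds on that plate plus 3 SD, cut at about 49% in these data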
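System: RD-HGA16 CHO cells with stable hTAAR1 and Gα16 | Probe or stimulus: EC80 β-phenethylamine stimulus | Dosing: 3 µM, single point | Times: Dye loading 75 min at 37 °C, then 30 min room temperature | Measured by: Fluo-8 calcium-sensitive fluorescence | Read-out basis: % inhibition of agonist calcium response | Replicates: n of 1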
CHO parental Ca = ATP-evoked calcium signal inhibitors, parental CHO, primary screen, counter-screen for OX1R antagonist project, cell-based, fluorescence, Fluo-8 calcium dye. parental CHO-K1, ATP-induced calcium, Fluo-8 fluorescence. inhibition, % at 5.6 µM. 330,000 tested, 0.63% active;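 active means inhibition above that plate's mean sample inhibition plus 3 SD, cut at about 26% in these data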
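Assay system: parental CHO cells; Read-out basis: percent inhibition of ATP-evoked calcium rise, normalized to controls; Benchmarks: ATP and no-ATP DMSO wells; Compound dosing: single nominal dose of 5.6 µM per compound; Signal: Fluo-8 calcium dye fluorescence; Also added: ATP as calcium-mobilizing challenge; Repeats: singlicate.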
Numbers stand for hits; - = inactive; . = not tested or not shown. In the library only some 4.2% were active in any assay of this set; here they are far more common.

SMILES	OX1R antag-1	GalR3 antagonist	OX1R antag-2	TAAR1 ag	TAAR1 antagonist	CHO parental Ca
COc1ccc(NS(=O)(=O)c2ccc(Cl)c(NC(=O)c3ccccc3F)c2)cc1	-	-	48.8	-	-	-
O=C(Nc1cccc(-c2nc3ncccc3o2)c1)c1ccccc1	-	-	56.0	-	-	-
Cn1c(C(N)=O)cnc1Sc1ncc(C(F)(F)F)cc1Cl	-	-	-	-	-	-
COc1cccc(N2CCN(c3ncnc4c3[nH]c3ccccc34)CC2C)c1 (stereo unspecified)	91.1	-	112.2	-	88.8	89.0
COc1ccc(CN=Cc2[nH]c3ccc(Br)c(Cl)c3c2O)cc1	-	-	-	-	106	-
CCOC(=O)C1CCCN(c2cc(C)nc3cc(-c4ccc(F)cc4)nn23)C1 (stereo unspecified)	-	-	-	42.6	-	-
CN(C(=O)c1cccc(NC(=O)Cc2ccc(NC(=O)C3CCN(C(=O)CCc4ccccc4)CC3)cc2)c1)C1CCC1	.	-	.	-	-	.
Cc1ccnc(NC(=O)c2ccc3c(c2)S(=O)(=O)c2ccccc2C3=O)c1	-	-	-	-	-	-
COCCNC(=O)c1ccc2c(c1)S(=O)(=O)c1cc(Cl)ccc1C2=O	-	-	42	-	-	-
Cc1nnc(SCC(=O)N2CCN(S(=O)(=O)c3ccc(Cl)cc3)CC2)[nH]c1=O	-	-	-	-	-	-
COc1ccc(OC)c(CCNC(=O)CN2C(=O)CCSc3ccccc32)c1	-	-	-	-	-	-
CCOC(=O)/C(N=Nc1c(C)n(C)n(-c2ccccc2)c1=O)=C(/O)c1ccccc1	-	-	52	-	-	-
Cc1ccc2nc(-c3ccccc3N)[nH]c2c1	-	-	-	-	-	-
Cc1cc2cc(C(c3nnnn3Cc3ccccc3)N3CCc4ccccc43)c(=O)[nH]c2cc1C (stereo unspecified)	-	-	46	-	-	-
O=C(CCSc1nnc(-c2ccco2)o1)Nc1ccccc1	-	-	-	-	-	-
O=S(=O)(c1ccc(N2CCC(c3ccc(Cl)cc3)=N2)cc1)N(CCO)CCO	46	-	-	-	-	62
CCN(CCNCC(O)COCc1ccc(Cl)cc1)c1cccc(C)c1 (stereo unspecified)	-	-	-	39.5	-	-
COc1cc(C(=S)N2CCOCC2)cc(OC)c1OC(=O)c1ccccc1[N+](=O)[O-]	-	-	34	-	-	-
CCN(CC)c1ccc(/C=N\NC(=O)c2cccc3cc[nH]c23)cc1	-	-	51	-	-	-
CCOc1ccc(NC(=O)C2CC(=O)N(CC)C(=Nc3ccc4c(c3)OCO4)S2)cc1 (stereo unspecified)	-	-	-	-	-	-
O=S(=O)(Nc1ccc2c(c1)OCCO2)c1ccc(F)cc1	-	-	-	40	-	-
COc1ccc(N=C2NC(=O)/C(=C/C=C/c3ccccc3)S2)cc1	-	-	-	-	-	-
Cc1ccccc1OCCNc1cc(N2CC(C)NC(C)C2)ccc1[N+](=O)[O-] (stereo unspecified)	-	.	-	49	-	-
CCCN1C2=C(C(=O)CC(C)(C)C2)C(c2ccc(F)cc2)C2=C1c1ccccc1C2=O (stereo unspecified)	-	-	-	-	-	-
Cc1ccc(N=Cc2sc(O)c3ccccc23)c(C)c1	-	-	-	-	-	-
SMILES	OX1R antag-1	GalR3 antagonist	OX1R antag-2	TAAR1 ag	TAAR1 antagonist	CHO parental Ca
CN(C=[N+](C)C)c1cccc2c1C(=O)c1ccccc1C2=O	-	-	75.3	-	-	-
CCOC(=O)Cc1csc(-n2sc3ccccc3c2=O)n1	-	-	-	-	-	32.0
N#CCC(=O)N/N=C/c1cc(-c2ccccc2)n(-c2ccc(Cl)cc2)c1-c1ccccc1	-	-	104	-	-	-
Cc1ccc(C(=O)N/N=C\c2ccc([N+](=O)[O-])o2)cn1	-	-	70.0	-	-	-
Brc1ccc(-c2csc3[n+]2CCCCC3)cc1	-	-	-	-	-	-
COC(=O)c1cc2c(c3c4cc(OC)ccc4n(S(=O)(=O)c4ccc(OC)cc4)c13)C(=O)N(Cc1ccco1)C2	.	-	.	-	-	.
CCN1CCCC1CNS(=O)(=O)c1ccc(Br)cc1 (stereo unspecified)	-	-	-	-	-	-
CC(=O)c1c(C)nc2ccccc2c1N	-	-	-	-	-	-
S=C(NCc1ccc(Cl)cc1Cl)NC1CCCCC1	-	-	-	-	-	27.8
CCOC(=O)C1(Cc2cccc(OC)c2)CCN(CC(O)CO)CC1 (stereo unspecified)	-	-	-	-	-	-
CCCNC(C)C(=O)Nc1ccccc1C (stereo unspecified)	-	-	-	-	-	-
CCN=C1NN=C(c2cc(C)n(Cc3ccco3)c2C)CS1	-	-	-	-	-	-
Cc1cc(=O)[nH]c2c(C)cc(S(=O)(=O)NCc3ccccc3)cc12	-	-	-	-	-	-
COc1cccc(NC(=O)CSc2nnc(-c3ccc(C)cc3)o2)c1	-	-	-	61	51	-
COc1ccc(C2(CO)OC(CO)C(O)C2O)cc1 (stereo unspecified)	.	-	.	-	-	.
CCN(CC)c1ccc(Nc2nc(N3CCOCC3)c3ccccc3n2)cc1	-	-	42	-	-	-
COc1ccc(CN(CCC(c2ccc(F)cc2)C2CCOC(C)(C)C2)C(=O)c2ccco2)cc1 (stereo unspecified)	-	-	-	-	64	-
COc1ccccc1NS(=O)(=O)c1cccc(NC(=O)CCNC(=O)c2ccccc2OC)c1	-	-	-	-	57	-
O=c1oc2ccccc2c(O)c1/C=C1\C=Nc2ccccc21	-	-	73.5	-	-	-
OC1(CN2CCOCC2)C2CN3CCN(C2)CC1(c1ccccc1)C3 (stereo unspecified)	-	-	-	-	-	-
Cn1nc(C(F)(F)F)c(CO)c1Sc1ccc(F)cc1	-	-	-	-	-	29
c1ccc(Cn2c(NCc3ccco3)nc3ccccc32)cc1	-	-	-	-	-	-
Cc1cccc(C(=O)NC(=S)NCc2ccccc2)c1	-	-	-	-	-	-
Cc1ccccc1CCNC(=O)Cn1ccc2cc(S(=O)(=O)N3CCCC3)ccc21	-	-	46.0	-	-	-
